Data set [1] has as its system Staphylococcus aureus. Nature of the data set: Antimicrobial activity against Panton-valentine leukocidin positive community acquired methicillin-resistant Staphylococcus aureus N4090440 obtained from wound infection of patient infected in human THP-1 cells assessed as decrease in bacterial growth after 24 hrs at pH 5.5. Conditions: N4090440, THP-1, 24 h. Format: functional, organism-based. The essentials:
(§1)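 Bacteria phagocytosed by unactivated human THP-1 macrophages, then incubated 24 h with extracellular antibiotic at about 0.01× to 100× the pH 5.5 broth MIC. CFU per mg cell protein counted against the original inoculum, n = 3. A Hill-equation fit (slope factor 1) gave Emin and Emax, extrapolated to infinitely low and high concentration, and EC50. Static concentration was graphically interpolated.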

For data set [2], the system named is Staphylococcus aureus. Nature of the data set: Antimicrobial activity against hospital acquired methicillin-resistant Staphylococcus aureus HMC546 infected in human THP-1 cells assessed as decrease in bacterial growth after 24 hrs at pH 5.5. The conditions noted are these: HMC546, THP-1, 24 h. The format is functional, organism-based. In short, it runs like this: as §1

Data set [3] has as its system Staphylococcus aureus. Nature of the data set: Antimicrobial activity against intracellular beta-lactamase negative methicillin-susceptible Staphylococcus aureus ATCC 25923 infected in human keratinocytes assessed as decrease in bacterial growth after 24 hrs at pH 7.4. Format: functional, organism-based. Conditions: ATCC 25923, 24 h. In short, it runs like this:
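Primary human skin keratinocytes or Calu-3 bronchial epithelial cells, given an inoculum of 5 × 10⁷ to 1 × 10⁸ bacteria/ml and 2 h for internalization. Post-phagocytosis load 1.5 × 10⁶ to 3.0 × 10⁶ CFU per mg cell protein. Cloxacillin dose range in mg/liter for 24 h, n = 3. Hill-derived Emin, Emax and EC50; static concentration interpolated.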

Data set [4] deals with Staphylococcus aureus. The data set can be described thus: Bacteriostatic activity against Panton-valentine leukocidin positive community acquired methicillin-resistant Staphylococcus aureus N4090440 infected in human THP-1 cells assessed as decrease in bacterial growth after 24 hrs at pH 5.5. The format is functional. In short, it runs like this:
(§2)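 Human THP-1 macrophages infected with each S. aureus strain. Cloxacillin added extracellularly at about 0.01× to 100× the broth MIC measured at pH 5.5, with gentamicin 0.5 mg/liter to stop extracellular growth. Incubated 24 h. CFU counted per mg cell protein as change from the post-phagocytosis inoculum, n = 3. Emin, Emax and EC50 from a Hill fit; static concentration by graphical interpolation.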

The subject of data set [5] is Staphylococcus aureus. The data set can be described thus: Bacteriostatic activity against hospital acquired methicillin-resistant and vancomycin-intermediate Staphylococcus aureus VRS2 infected in human THP-1 cells assessed as decrease in bacterial growth after 24 hrs at pH 5.5. Format: functional. In short, it runs like this:
as §2

Data set [6] concerns Staphylococcus aureus. Nature of the data set: Antimicrobial activity against animal acquired methicillin-resistant Staphylococcus aureus N7112046 infected in human THP-1 cells assessed as increase in bacterial count from original inoculum at low compound concentration after 24 hrs at pH 5.5. The format is functional. In short, it runs like this: as §1
For data set [7], the system named is Staphylococcus aureus. Nature of the data set: Antimicrobial activity against intracellular beta-lactamase negative methicillin-susceptible Staphylococcus aureus ATCC 25923 infected in human keratinocytes assessed as decrease in bacterial count from original inoculum at high compound concentration after 24 hrs at pH 7.4. The format is functional. In short, it runs like this:
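Primary human skin keratinocytes or Calu-3 bronchial epithelial cells infected with MSSA ATCC 25923 at 5 × 10⁷ to 1 × 10⁸ bacteria/ml, 2 h internalization. Postphagocytosis inoculum 1.5 × 10⁶ to 3.0 × 10⁶ CFU/mg protein. Cloxacillin concentration range for 24 h; CFU/mg protein change vs. inoculum (n = 3). Hill fit gives Emin/Emax; static concentration by graphical interpolation.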

A further data set has as its system THP-1. The data set can be described thus: Ratio of intracellular to extracellular drug level in human THP1 cells at 250 mg/L after 24 hrs. Format: ADME, cell-based. The conditions noted are these: thp-1, 24 h. In short, it runs like this:
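THP-1 cells incubated 24 h at 250 mg/liter extracellular drug. Cell lysates assayed microbiologically with MSSA ATCC 25923; content expressed per mg total protein. Cellular/extracellular ratio calculated assuming cell volume of 5 μl per mg protein.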

For data set [8], the system named is Staphylococcus aureus. The data set can be described thus: Antimicrobial activity against Panton-valentine leukocidin positive community acquired methicillin-resistant Staphylococcus aureus N4042228 by broth microdilution method at pH 7.4. Format: functional. In short, it runs like this: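 Minimal inhibitory concentration by broth microdilution at pH 7.4, read in mg/liter. The MRSA genotype was confirmed by mecA PCR, and the SCCmec subgroup was assigned by multiplex PCR.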
In general terms: In broth dilution the organism is exposed to a series of concentrations in liquid medium.

Data set [9] deals with Staphylococcus aureus. The data set can be described thus: Antimicrobial activity against intracellular hospital acquired methicillin-resistant Staphylococcus aureus ATCC 33591 infected in activated human THP-1 cells assessed as increase in bacterial count from original inoculum at low compound concentration after 24 hrs at pH 7.4. Format: functional. The essentials: (§3)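 THP-1 cells activated by 24-h culture with phorbol myristate acetate 2 mg/liter, then infected like unactivated THP-1. Cloxacillin dose range in mg/liter for 24 h. CFU per mg cell protein relative to the original inoculum, n = 3. Emin and Emax extrapolated from a Hill fit (slope 1), with EC50 as total drug; static concentration by graphical interpolation.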

The test system of data set [10] is Staphylococcus aureus. Nature of the data set: Bacteriostatic activity against hospital acquired methicillin-resistant Staphylococcus aureus N4120210 infected in human THP-1 cells assessed as decrease in bacterial growth after 24 hrs at pH 5.5. Format: functional. In short, it runs like this:
as §2

The nature of data set [11]: Chemical stability of the compound assessed as compound remaining after 24 hrs in PBS buffer by HPLC analysis at pH 7.4. The format is physicochemical. Conditions: read-out: Activity. In short, it runs like this:
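Drug at 50 mg/liter initial concentration incubated 24 h at 37°C in buffered medium at pH 7.4 or 5.5. Remaining drug measured by HPLC signal disappearance; mobile phase 25 mM phosphate buffer pH 6.7 with acetonitrile (75:25).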

For data set [12], the system named is Staphylococcus aureus. Nature of the data set: Antimicrobial activity against Panton-valentine leukocidin positive community acquired methicillin-resistant Staphylococcus aureus NRS192 obtained from patient with pneumonia and septic arthritis by broth microdilution method at pH 5.5. The format is functional.
For data set [13], the system named is Staphylococcus aureus. The data set can be described thus: Antimicrobial activity against hospital acquired methicillin-resistant Staphylococcus aureus ATCC 33591 infected in human THP-1 cells assessed as increase in bacterial count from original inoculum at low compound concentration after 24 hrs at pH 7.4. Format: functional.
Data set [14] has as its system Staphylococcus aureus. Nature of the data set: Bacteriostatic activity against hospital acquired methicillin-resistant and vancomycin-intermediate Staphylococcus aureus NRS18 infected in human THP-1 cells assessed as decrease in bacterial growth after 24 hrs at pH 5.5. Format: functional. In short, it runs like this: as §2
For data set [15], the system named is Staphylococcus aureus. The data set can be described thus: Bacteriostatic activity against intracellular beta-lactamase negative methicillin-susceptible Staphylococcus aureus ATCC 25923 infected in activated human THP-1 cells assessed as decrease in bacterial growth after 24 hrs at pH 7.4. Format: functional. In short, it runs like this:
as §3

The subject of data set [16] is Staphylococcus aureus. The data set can be described thus: Antimicrobial activity against beta-lactamase negative methicillin-susceptible Staphylococcus aureus ATCC 25923 infected in human THP-1 cells assessed as increase in bacterial count from original inoculum at low compound concentration after 24 hrs at pH 5.5. Format: functional. In short, it runs like this: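 MSSA ATCC 25923 phagocytized by unactivated THP-1 macrophages; extracellular antibiotic from about 0.01× to 100× the broth MIC at pH 5.5, with gentamicin 0.5 mg/liter to block extracellular growth. CFU per mg cell protein counted at 24 h vs. original inoculum (n = 3). A Hill equation (slope factor 1) gives Emin/Emax, extrapolated to infinitely low/high concentration. Static concentration is read by graphical interpolation.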

For data set [17], the system named is Staphylococcus aureus. Nature of the data set: Antimicrobial activity against constitutive beta-lactamase negative methicillin-resistant Staphylococcus aureus COL NRS100 infected in human THP-1 cells assessed as decrease in bacterial growth after 24 hrs at pH 5.5. The format is functional, organism-based. Conditions: COL NRS100, THP-1, 24 h. In short, it runs like this:
as §1

In data set [18] the test system is Staphylococcus aureus. Nature of the data set: Bacteriostatic activity against hospital acquired methicillin-resistant Staphylococcus aureus HMC546 infected in human THP-1 cells assessed as decrease in bacterial growth after 24 hrs at pH 5.5. Format: functional. The essentials:
as §2

≈ marks a conversion by molar mass, not a printed value.

Regarding `Cc1onc(-c2ccccc2Cl)c1C(=O)N[C@@H]1C(=O)N2[C@@H]1SC(C)(C)[C@@H]2C(=O)O` [CLOXACILLIN], the EC50 with Staphylococcus aureus [1] came out at 3.14 ×MIC; with Staphylococcus aureus [2], 5.67 ×MIC; in the data set with Staphylococcus aureus [3], 0.42 µg/mL (≈ 0.964 µM); with Staphylococcus aureus [17], 2.74 ×MIC. The Activity in the data set with Staphylococcus aureus [4] is 17.4 ×MIC; in the data set with Staphylococcus aureus [5] it was 8.12 mg/L; with Staphylococcus aureus [10], 35.5 ×MIC; in the data set with Staphylococcus aureus [14] it was 14.1 ×MIC; in the data set on Staphylococcus aureus [15] it was 1.3 mg/L; in the data set with Staphylococcus aureus [18] it was 11.7 ×MIC. Also, the log10cfu in the data set with Staphylococcus aureus [6] is given as 1.84; in the data set on Staphylococcus aureus [7] it was 0.95; with Staphylococcus aureus [9], 2.15; in the data set with Staphylococcus aureus [13] it was 2.27; in the data set on Staphylococcus aureus [16], 1.96. Also, the Ratio in the data set with THP-1 turned out to be 0.28. For the same compound, the minimum inhibitory concentration (MIC) (as a rule, the lowest concentration that inhibits growth of the organism) with Staphylococcus aureus [8] came to 0.5 µg/mL (≈ 1.15 µM); in the data set with Staphylococcus aureus [12], 0.06 µg/mL (≈ 0.138 µM). For the same compound, the remaining at 24 h in [11] is 97.8%.

The values are drawn from ChEMBL document CHEMBL1649111, “Restoration of susceptibility of intracellular methicillin-resistant Staphylococcus aureus to beta-lactams: comparison of strains, cells, and antibiotics” (Antimicrob Agents Chemother, 2008).
